ChEMBL document CHEMBL1156764, “Structure-based design of pteridine reductase inhibitors targeting African sleeping sickness and the leishmaniases” (J Med Chem, 2010)

Key:
[1] = target: T1, Pteridine reductase 1 (Leishmania major, UniProt Q01782); assay: Inhibition of Leishmania major recombinant PTR1
T1 sequence (Q01782 whole entry): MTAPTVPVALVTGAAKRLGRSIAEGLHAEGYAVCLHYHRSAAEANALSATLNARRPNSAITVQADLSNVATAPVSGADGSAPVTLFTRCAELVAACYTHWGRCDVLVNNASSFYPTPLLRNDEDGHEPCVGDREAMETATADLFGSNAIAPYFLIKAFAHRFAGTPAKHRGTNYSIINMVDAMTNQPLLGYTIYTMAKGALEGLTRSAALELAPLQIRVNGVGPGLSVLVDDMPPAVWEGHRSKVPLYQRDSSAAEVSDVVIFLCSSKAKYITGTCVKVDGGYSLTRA
Method in brief: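 Recombinant L. major PTR1, stored at 15 mg mL^-1 (stock) in 50 mM Tris-HCl, 250 mM NaCl, 20% glycerol, pH 7.5. Substrate was H2B, with a 10 mM stock in 0.1 M NaOH. Compound stocks were 100 mM in DMSO. IC50 came from dose–response fits corrected with Morrison's tight-binding equation. Ki was calculated from IC50 using the competitive-inhibition equation.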

[2] = Inhibition of Trypanosoma brucei recombinant PTR1
Method in brief: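 Recombinant enzyme stored at 15 mg mL^-1 in 50 mM Tris-HCl, 250 mM NaCl, 20% glycerol, pH 7.5. Substrate was H2B, prepared as a 10 mM stock in 0.1 M NaOH. Compound stocks were 100 mM in DMSO. IC50 came from dose–response plots fitted with Morrison's tight-binding equation. Ki was calculated from IC50 assuming competitive inhibition.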

[3] = system: Trypanosoma brucei brucei; assay: Antitrypanosomal activity against Trypanosoma brucei brucei Lister 427 blood stream form by Alamar blue assay; type: functional; settings: read-out: ED50 (the source's name)
Method in brief: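 Bloodstream-form Lister 427 grown at 37 °C, 5% CO2 in HMI-9 with neomycin pressure (T7 polymerase and tetracycline repressor lines), fetal calf serum 10%, folate not reduced. Exposed to increasing inhibitor concentrations. Viability read by Alamar blue. ED50 taken from dose–response plots. Three separate determinations, each in quadruplicate (n = 12).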

SMILES	Ki [1]	Ki [2]	EC50 [3]
N#Cc1c(-c2ccc3c(c2)OCO3)[nH]c2nc(N)[nH]c(=O)c12	2.6 µM	0.4 µM	123 µM
Nc1nc2[nH]cc(CCc3ccccc3)c2c(=O)[nH]1	> 27 µM	–	–
Nc1nc(N)c2nc(-c3ccccc3)c(N)nc2n1	3.4 µM	1.2 µM	–
Cc1ccc(Sc2cc(N)nc(N)n2)cc1	27 µM	5.4 µM	–
Nc1cc(NC2CC2)nc(N)n1	> 27 µM	> 35 µM	–
Nc1nc2[nH]ccc2c(=S)[nH]1	> 27 µM	> 35 µM	–
CCc1ccc(-c2[nH]c3nc(N)[nH]c(=O)c3c2C#N)cc1	16.4 µM	0.5 µM	–
N#Cc1c[nH]c2nc(N)[nH]c(=O)c12	> 27 µM	5.8 µM	–
CC(C)c1nc2nc(N)nc(N)c2nc1C(C)C	0.24 µM	3.3 µM	–
Nc1cc(N)nc(N)n1	> 27 µM	> 35 µM	–
CCc1nc(N)nc(N)c1-c1ccc(Cl)cc1 [PYRIMETHAMINE]	–	–	26.6 µM
N#Cc1c(Br)[nH]c2nc(N)[nH]c(=O)c12	> 27 µM	3.9 µM	–
CC1=Nc2c(N)nc(N)nc2NC1(C)C	12 µM	> 35 µM	–
Nc1nc2c(c(=O)[nH]1)CC=N2 [7-DEAZAGUANINE]	–	> 35 µM	–
COc1ccc(-c2[nH]c3nc(N)[nH]c(=O)c3c2C#N)cc1	3.4 µM	0.36 µM	274 µM
N#Cc1c(-c2ccccc2)[nH]c2nc(N)[nH]c(=O)c12	> 27 µM	0.71 µM	–
Nc1cc(SCc2ccccc2)nc(N)n1	0.6 µM	3.2 µM	–
COc1ccc(CSc2cc(N)nc(N)n2)cc1	2.7 µM	18 µM	–
N#Cc1c(-c2cccc(C=O)c2)[nH]c2nc(N)[nH]c(=O)c12	4.2 µM	0.29 µM	–
